Experimental data published in ChEMBL document CHEMBL1132437, “Synthesis and antimicrobial activity of 4H-4-oxoquinolizine derivatives: consequences of structural modification at the C-8 position” (1999).
Converted amounts (≈) assume the structure as drawn.

Key:
[1] = test system: Enterococcus faecium; assay: In vitro antibacterial activity against gram-positive Enterococcus faecium ATCC 8043; assay type: functional
Summary of the method: (§1)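 Agar dilution MIC determination following the National Committee for Clinical Laboratory Standards recommendations.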

[2] = test system: Escherichia coli; assay: In vitro antibacterial activity against gram negative Escherichia coli KNK 437; assay type: functional; summary of the method: as §1
[3] = test system: Pseudomonas aeruginosa; assay: In vivo efficacy against Pseudomonas aeruginosa 5007 in mouse protection test after subcutaneous administration; assay type: functional; conditions: Pseudomonas aeruginosa, sc; read-out: ED50
Summary of the method: (§2)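 Mouse protection model: mice infected intravenously with 100-fold LD50 of the organism. Compound given by subcutaneous injection or oral gavage at 1 and 5 h after infection, over a dose range. Deaths tracked for 7 days post-inoculation. ED50 is the dose giving 50% survival of treated mice over the trial.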

[4] = test system: Staphylococcus aureus; assay: In vivo efficacy against Staphylococcus aureus NCTC 10649M in mouse; assay type: functional; summary of the method: as §2
[5] = test system: Streptococcus pneumoniae; assay: In vivo efficacy against Streptococcus pneumoniae ATCC 6303 in mouse protection test after s.c. administration.; assay type: functional; conditions: Streptococcus pneumoniae, sc; read-out: ED50; summary of the method: as §2
[6] = test system: Pseudomonas aeruginosa; assay: In vitro antibacterial activity against Gram-negative Pseudomonas aeruginosa 5007; assay type: functional; summary of the method: as §1
[7] = test system: Pseudomonas aeruginosa; assay: In vitro antibacterial activity against gram negative P. aeruginosa DPHP 5263; assay type: functional; summary of the method: as §1
[8] = test system: Burkholderia cepacia; assay: In vitro antibacterial activity against gram negative Pseudomonas cepacia 2961; assay type: functional; summary of the method: as §1
[9] = test system: Staphylococcus aureus; assay: In vitro antibacterial activity against gram-positive Staphylococcus aureus 1775; assay type: functional; summary of the method: as §1
[10] = test system: Staphylococcus aureus; assay: In vitro antibacterial activity against gram-positive Staphylococcus aureus NCTC 10649M; assay type: functional; summary of the method: as §1
[11] = test system: Streptococcus pyogenes; assay: In vitro antibacterial activity against gram positive Streptococcus pyogenes 930; assay type: functional; summary of the method: as §1
[12] = test system: Staphylococcus aureus; assay: In vivo efficacy against Staphylococcus aureus NCTC 10649M in mouse protection test after p.o. administration.; assay type: functional; conditions: Staphylococcus aureus, po; read-out: ED50; summary of the method: as §2
[13] = test system: Escherichia coli; assay: In vivo efficacy against Escherichia coli JUHL in mouse protection test after p.o. administration.; assay type: functional; conditions: Escherichia coli, po; read-out: ED50; summary of the method: as §2
[14] = test system: Escherichia coli; assay: In vivo efficacy against Escherichia coli JUHL in mouse protection test after subcutaneous administration; assay type: functional; conditions: Escherichia coli, sc; read-out: ED50; summary of the method: as §2
[15] = test system: Mus musculus; assay: (§3) In vivo efficacy against Pseudomonas aeruginosa 5007 in mouse protection test after administration by oral gavage; assay type: functional; summary of the method: as §2
[16] = test system: Mus musculus; assay: IIn vivo efficacy against Escherichia coli JUHL in mouse protection test after administration by oral gavage; assay type: functional; summary of the method: as §2
[17] = test system: Pseudomonas aeruginosa; assay: Not Plasmodium species; assay type: functional
[18] = test system: Mus musculus; assay: In vivo efficacy against Pseudomonas aeruginosa 5007 in mouse protection test […]; assay type: functional; summary of the method: as §2
[19] = test system: Mus musculus; assay: In vivo efficacy against Streptococcus pneumoniae ATCC 6303 in mouse protection test after administration by oral gavage; assay type: functional; summary of the method: as §2
[20] = test system: Pseudomonas aeruginosa; assay: as §3; assay type: functional; conditions: Pseudomonas aeruginosa, po; read-out: ED50; summary of the method: as §2
[21] = test system: Mus musculus; assay: In vivo efficacy against Staphylococcus aureus NCTC 10649M in mouse protection test
[22] = test system: Mus musculus; assay: In vivo efficacy against Pseudomonas aeruginosa 5007 in mouse protection test after administration by oral gavage.; assay type: functional; summary of the method: as §2
[23] = Enterococcus faecium, ATCC 8043, read-out: MIC
[24] = Escherichia coli, read-out: MIC
[25] = Staphylococcus aureus, read-out: ED50
[26] = Pseudomonas aeruginosa, read-out: MIC
[27] = Pseudomonas aeruginosa, DPHP 5263, read-out: MIC
[28] = Burkholderia cepacia, read-out: MIC
[29] = Staphylococcus aureus, read-out: MIC
[30] = Staphylococcus aureus, NCTC 10649, read-out: MIC
[31] = Streptococcus pyogenes, read-out: MIC

Structure (SMILES) | MIC [1, 23] | MIC [2, 24] | ED50 [3] | ED50 [4, 25] | ED50 [5] | MIC [6, 26] | MIC [7, 27] | MIC [8, 28] | MIC [9, 29] | MIC [10, 30] | MIC [11, 31] | ED50 [12] | ED50 [13] | ED50 [14] | further results
Cc1c(N2CCC[C@@H](NC3CC3)C2)c(F)cn2c(=O)c(C(=O)O)cc(C3CC3)c12 | 0.05 µg/mL (≈ 0.125 µM) | 0.1 µg/mL (≈ 0.25 µM) | > 32 mg/kg | 1.8 mg/kg | > 16 mg/kg | 0.78 µg/mL (≈ 1.95 µM) | 25 µg/mL (≈ 62.6 µM) | 6.2 µg/mL (≈ 15.5 µM) | 3.1 µg/mL (≈ 7.76 µM) | 0.01 µg/mL (≈ 0.025 µM) | 0.02 µg/mL (≈ 0.0501 µM) |  |  |  | 
CCCN[C@H]1CCN(c2c(F)cn3c(=O)c(C(=O)O)cc(C4CC4)c3c2C)C1 | 0.39 µg/mL (≈ 1.01 µM) | 0.2 µg/mL (≈ 0.516 µM) | > 8 mg/kg | 4.3 mg/kg |  | 1.56 µg/mL (≈ 4.03 µM) | 12.5 µg/mL (≈ 32.3 µM) | 3.1 µg/mL (≈ 8 µM) | 1.56 µg/mL (≈ 4.03 µM) | 0.1 µg/mL (≈ 0.258 µM) | 0.2 µg/mL (≈ 0.516 µM) | 25.4 mg/kg | > 10 mg/kg | 1.1 mg/kg | ED50 [15]: > 50 mg/kg
Cc1c(N2C[C@@H]3OCCN[C@@H]3C2)c(F)cn2c(=O)c(C(=O)O)cc(C3CC3)c12 | 0.1 µg/mL (≈ 0.258 µM) | 0.78 µg/mL (≈ 2.01 µM) |  | 2.7 mg/kg |  | 1.56 µg/mL (≈ 4.03 µM) | 100 µg/mL (≈ 258 µM) | 6.2 µg/mL (≈ 16 µM) | 0.78 µg/mL (≈ 2.01 µM) | 0.002 µg/mL (≈ 0.00516 µM) | 0.1 µg/mL (≈ 0.258 µM) |  |  | > 5 mg/kg | ED50 [4]: 4.8 mg/kg; ED50 [16]: > 20 mg/kg
Cc1c(N2CCCC2)c(F)cn2c(=O)c(C(=O)O)cc(C3CC3)c12 | 0.2 µg/mL (≈ 0.605 µM) | 0.39 µg/mL (≈ 1.18 µM) |  | > 12 mg/kg |  |  | > 100 µg/mL | 0.78 µg/mL (≈ 2.36 µM) | 0.78 µg/mL (≈ 2.36 µM) | 0.02 µg/mL (≈ 0.0605 µM) | 0.2 µg/mL (≈ 0.605 µM) |  |  | > 50 mg/kg | MIC [17]: 0.78 µg/mL (≈ 2.36 µM)
Cc1c(N2CC[C@@H]3NCCC[C@@H]32)c(F)cn2c(=O)c(C(=O)O)cc(C3CC3)c12 | 3.1 µg/mL (≈ 8.04 µM) | 0.78 µg/mL (≈ 2.02 µM) | > 32 mg/kg | 7 mg/kg |  | 3.1 µg/mL (≈ 8.04 µM) | 100 µg/mL (≈ 259 µM) | 25 µg/mL (≈ 64.9 µM) | 12.5 µg/mL (≈ 32.4 µM) | 0.2 µg/mL (≈ 0.519 µM) | 1.56 µg/mL (≈ 4.05 µM) | 23.9 mg/kg |  | 4.4 mg/kg | ED50 [18]: > 50 mg/kg; ED50 [16]: > 10 mg/kg
Cc1c(N2C[C@@H](N)[C@H](C3CC3)C2)c(F)cn2c(=O)c(C(=O)O)cc(C3CC3)c12 (stereo in doubt) |  |  | > 32 mg/kg |  | 8 mg/kg |  |  |  |  |  |  | 10.9 mg/kg | 10 mg/kg | 3.4 mg/kg | MIC [1]: 0.1 µg/mL (≈ 0.259 µM); MIC [2]: 0.2 µg/mL (≈ 0.519 µM); ED50 [19]: 25 mg/kg; ED50 [20]: > 50 mg/kg; MIC [6]: 0.39 µg/mL (≈ 1.01 µM); MIC [7]: 3.1 µg/mL (≈ 8.04 µM); MIC [8]: 1.56 µg/mL (≈ 4.05 µM); MIC [9]: 0.78 µg/mL (≈ 2.02 µM); MIC [10]: 0.05 µg/mL (≈ 0.13 µM); MIC [11]: 0.05 µg/mL (≈ 0.13 µM); ED50 [21]: 1.5 mg/kg
Cc1c(N2C[C@@H](N)[C@@H](C3CC3)C2)c(F)cn2c(=O)c(C(=O)O)cc(C3CC3)c12 (stereo in doubt; 3s) | 0.1 µg/mL (≈ 0.259 µM) | 0.2 µg/mL (≈ 0.519 µM) |  | 1.5 mg/kg |  | 0.39 µg/mL (≈ 1.01 µM) | 12.5 µg/mL (≈ 32.4 µM) | 0.78 µg/mL (≈ 2.02 µM) | 0.39 µg/mL (≈ 1.01 µM) |  |  | 3.4 mg/kg | 6.6 mg/kg | 3.7 mg/kg | MIC [10]: 0.02 µg/mL (≈ 0.0519 µM); MIC [11]: 0.1 µg/mL (≈ 0.259 µM)
Cc1c(N2CCC2)c(F)cn2c(=O)c(C(=O)O)cc(C3CC3)c12 | 0.78 µg/mL (≈ 2.47 µM) | 3.1 µg/mL (≈ 9.8 µM) |  |  |  |  | > 10 µg/mL | 3.1 µg/mL (≈ 9.8 µM) | 3.1 µg/mL (≈ 9.8 µM) | 0.2 µg/mL (≈ 0.632 µM) | 0.78 µg/mL (≈ 2.47 µM) |  |  |  | MIC [17]: 3.1 µg/mL (≈ 9.8 µM)
Cc1c(N2CCCO2)c(F)cn2c(=O)c(C(=O)O)cc(C3CC3)c12 | 3.1 µg/mL (≈ 9.33 µM) | 6.2 µg/mL (≈ 18.7 µM) |  | > 12 mg/kg |  | 6.2 µg/mL (≈ 18.7 µM) | > 100 µg/mL | 6.2 µg/mL (≈ 18.7 µM) | > 100 µg/mL | 0.78 µg/mL (≈ 2.35 µM) | 6.2 µg/mL (≈ 18.7 µM) |  |  | > 5 mg/kg | 
Cc1c(N2CC[C@@H](C)[C@H](N)C2)c(F)cn2c(=O)c(C(=O)O)cc(C3CC3)c12 |  |  | 24.5 mg/kg | 1 mg/kg | 2.1 mg/kg |  |  |  |  |  |  | 4.3 mg/kg | 3 mg/kg | 0.6 mg/kg | ED50 [19]: 1 mg/kg; ED50 [22]: > 50 mg/kg
